Measured values as given in ChEMBL document CHEMBL1150066, “Cytotoxic activity of tetraprenylphenols related to suillin, an antitumor principle from Suillus granulatus” (J Nat Prod, 1992).
In brackets after ≈: the same amount, converted by molar mass.

Legend:
Type in all cases: functional, cell-based
[1] = tested on: P388; assay: Cytotoxicity against mouse P388 cells after 72 hrs by MTT assay; details: P388, 72 h
How it was run: (§1)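 Cells per well: NSCLC-N6 0.2×10^5, KB 0.1×10^5, P388 0.05×10^5, in RPMI 1640 with 5% fetal calf serum, penicillin/streptomycin and 2 mM glutamine. Test solution added at decreasing concentrations in duplicate wells, then 72 h at 37° in 5% CO2. MTT added for 4 h, formazan dissolved in […], A570 read. IC50 taken from the dose/effect curve relative to controls.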

[2] = Cytotoxicity against human NSCLC-N6 cells after 72 hrs by MTT assay; details: NSCLC-N6, 72 h; how it was run: as §1
[3] = tested on: KB; assay: Cytotoxicity against human KB cells after 72 hrs by MTT assay; how it was run: as §1
[4] = Cytotoxicity against human NSCLC-N6 cells at 5 ug/ml after 72 hrs by MTT assay
[5] = tested on: KB; assay: Cytotoxicity against human KB cells at 5 ug/ml after 72 hrs by MTT assay
[6] = tested on: P388; assay: Cytotoxicity against mouse P388 cells at 5 ug/ml after 72 hrs by MTT assay
[7] = tested on: KB; assay: Cytotoxicity against human KB cells at 10 ug/ml after 72 hrs by MTT assay

Q: Which IC50 [1] does the source give for `CC(=O)Oc1ccc(O)c(O)c1C/C=C(\C)CC/C=C(\C)CC/C=C(\C)CCC=C(C)C` [TETRAPRENYLPHENOLSUILLIN] here?
A: 0.8 µg/mL (≈ 1.82 µM)

Q: What about the IC50 [2] of the same molecule?
A: 1 µg/mL (≈ 2.27 µM)

Q: What about the IC50 [3] of the same molecule?
A: 0.7 µg/mL (≈ 1.59 µM)

Q: For `CC(=O)Oc1ccc(OC(C)=O)c(OC(C)=O)c1CCC(C)CCCC(C)CCCC(C)CCCC(C)C` (configuration not stated), which IC50 [1] is on record?
A: > 16.6 µg/mL

Q: What about the IC50 [2] of the same molecule?
A: 9 µg/mL (≈ 16.9 µM)

Q: What about the IC50 [3] of the same molecule?
A: > 10 µg/mL

Q: With `CC(=O)Oc1c(O)ccc(O)c1C/C=C(\C)CC/C=C(\C)CC/C=C(\C)CCC=C(C)C` as the molecule, how does the IC50 [1] read?
A: 0.9 µg/mL (≈ 2.04 µM)

Q: What about the IC50 [2] of the same molecule?
A: 2.9 µg/mL (≈ 6.58 µM)

Q: And the IC50 [3]?
A: 2.5 µg/mL (≈ 5.67 µM)

Q: For `COc1ccc(OC(C)=O)c(C/C=C(\C)CC/C=C(\C)CC/C=C(\C)CCC=C(C)C)c1OC`, which IC50 [1] is on record?
A: 3.7 µg/mL (≈ 7.89 µM)

Q: And the IC50 [2]?
A: 5.8 µg/mL (≈ 12.4 µM)

Q: What about the IC50 [3] of the same molecule?
A: 7.5 µg/mL (≈ 16 µM)

Q: Which IC50 [1] does the source give for `CC(=O)Oc1ccc(OC(C)=O)c(OC(C)=O)c1C/C=C(\C)CC/C=C(\C)CC/C=C(\C)CCC=C(C)C` here?
A: 5 µg/mL (≈ 9.53 µM)

Q: And the IC50 [2]?
A: 1.9 µg/mL (≈ 3.62 µM)

Q: What about the IC50 [3] of the same molecule?
A: 2 µg/mL (≈ 3.81 µM)

Q: For `CC(C)=CCC/C(C)=C/CC/C(C)=C/CCC1(C)C=Cc2c(ccc(O)c2O)O1` (configuration not stated), which IC50 [4] is on record?
A: Not Active

Q: What about the IC50 [5] of the same molecule?
A: Not Active

Q: And the IC50 [6]?
A: Not Active

Q: For `COc1c(O)cc(O)cc1C/C=C(\C)CC/C=C(\C)CC/C=C(\C)CCC=C(C)C`, which IC50 [1] is on record?
A: 2.1 µg/mL (≈ 5.09 µM)

Q: And the IC50 [2]?
A: 2.2 µg/mL (≈ 5.33 µM)

Q: And the IC50 [3]?
A: 5 µg/mL (≈ 12.1 µM)

Q: With `CC(=O)Oc1cc(C/C=C(\C)CC/C=C(\C)CC/C=C(\C)CCC=C(C)C)c(OC(C)=O)c(OC(C)=O)c1` as the molecule, how does the IC50 [1] read?
A: 0.4 µg/mL (≈ 0.762 µM)

Q: And the IC50 [2]?
A: 0.8 µg/mL (≈ 1.52 µM)

Q: What about the IC50 [3] of the same molecule?
A: 0.9 µg/mL (≈ 1.72 µM)

Q: Which IC50 [1] does the source give for `CC(=O)Oc1c(O)cc(O)cc1C/C=C(\C)CC/C=C(\C)CC/C=C(\C)CCC=C(C)C` here?
A: 2.3 µg/mL (≈ 5.22 µM)

Q: What about the IC50 [2] of the same molecule?
A: 2.3 µg/mL (≈ 5.22 µM)

Q: What about the IC50 [5] of the same molecule?
A: Not Active

Q: Which results are given for `CC(=O)Oc1ccc(O)c(O)c1CCC(C)CCCC(C)CCCC(C)CCCC(C)C` (configuration not stated)?
A: IC50 [1]: 8.2 µg/mL (≈ 18.3 µM); IC50 [2]: 4.5 µg/mL (≈ 10 µM); IC50 [3]: 6.3 µg/mL (≈ 14 µM)

Q: With `COc1ccc(OC)c(OC)c1C/C=C(\C)CC/C=C(\C)CC/C=C(\C)CCC=C(C)C` as the molecule, how does the IC50 [7] read?
A: Not Active

Q: And the IC50 [1]?
A: > 10 µg/mL

Q: What about the IC50 [2] of the same molecule?
A: > 10 µg/mL

Q: For `CC(=O)Oc1ccc2c(c1OC(C)=O)C=CC(C)(CC/C=C(\C)CC/C=C(\C)CCC=C(C)C)O2` (configuration not stated), which IC50 [1] is on record?
A: 0.3 µg/mL (≈ 0.624 µM)

Q: What about the IC50 [2] of the same molecule?
A: 0.7 µg/mL (≈ 1.46 µM)

Q: And the IC50 [3]?
A: 1 µg/mL (≈ 2.08 µM)

Q: Which results are given for `COc1ccc(O)c(O)c1C/C=C(\C)CC/C=C(\C)CC/C=C(\C)CCC=C(C)C`?
A: IC50 [1]: 2.8 µg/mL (≈ 6.79 µM); IC50 [2]: > 5 µg/mL; IC50 [5]: Not Active

Q: For `CC(=O)Oc1ccc2c(c1OC(C)=O)CCC(C)(CCCC(C)CCCC(C)CCCC(C)C)O2` (configuration not stated), which IC50 [1] is on record?
A: 0.7 µg/mL (≈ 1.43 µM)

Q: And the IC50 [2]?
A: 0.9 µg/mL (≈ 1.84 µM)

Q: What about the IC50 [3] of the same molecule?
A: 1.1 µg/mL (≈ 2.25 µM)
